Test results reported in ChEMBL document CHEMBL1148450, “Novel amino acid derived natural products from the ascidian Atriolum robustum: identification and pharmacological characterization of a unique adenosine derivative” (J Med Chem, 2004).

Experiments:
Adenosine receptor A2a [1] = target: T1, Adenosine receptor A2a (Rattus norvegicus, UniProt P30543); experiment: Displacement of [3H]-MSX-2 from Adenosine A2A receptor of rat striatal membranes; assay type: cell membranes, Membrane
Outline: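 Rat striatal membranes (protein ca. 70 µg/mL) were incubated with 1 nM [3H]MSX-2 in 50 mM Tris-HCl, pH 7.4, for 30 min at 23 °C. […] Filtration was on PEI-presoaked GF/B filters with scintillation counting. Seven to nine concentrations (DMSO stock) spanned 3 log units; three experiments, each in duplicate.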

[2] = target: T2, Adenosine receptor A3 (Homo sapiens) (UniProt P0DMS8); experiment: Percent efficacy for inhibition of human adenosine A3 receptor activity relative to NECA; assay type: functional
T2 sequence (whole entry): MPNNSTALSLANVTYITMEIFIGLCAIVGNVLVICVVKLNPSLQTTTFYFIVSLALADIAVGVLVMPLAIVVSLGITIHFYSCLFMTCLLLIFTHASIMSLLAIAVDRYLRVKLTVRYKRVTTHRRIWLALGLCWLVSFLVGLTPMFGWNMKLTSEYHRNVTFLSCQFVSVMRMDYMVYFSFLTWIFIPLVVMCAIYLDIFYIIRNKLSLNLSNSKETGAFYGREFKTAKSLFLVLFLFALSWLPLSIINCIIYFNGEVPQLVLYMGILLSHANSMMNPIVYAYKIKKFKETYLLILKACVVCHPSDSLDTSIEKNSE

Adenosine receptor A1 [3] = target: T3, Adenosine receptor A1 (Rattus norvegicus, UniProt P25099); experiment: Displacement of [3H]DPCPX from adenosine A1 receptor of rat cortical membranes without GTP; assay type: cell membranes, Membrane
T3 sequence (P25099 whole entry): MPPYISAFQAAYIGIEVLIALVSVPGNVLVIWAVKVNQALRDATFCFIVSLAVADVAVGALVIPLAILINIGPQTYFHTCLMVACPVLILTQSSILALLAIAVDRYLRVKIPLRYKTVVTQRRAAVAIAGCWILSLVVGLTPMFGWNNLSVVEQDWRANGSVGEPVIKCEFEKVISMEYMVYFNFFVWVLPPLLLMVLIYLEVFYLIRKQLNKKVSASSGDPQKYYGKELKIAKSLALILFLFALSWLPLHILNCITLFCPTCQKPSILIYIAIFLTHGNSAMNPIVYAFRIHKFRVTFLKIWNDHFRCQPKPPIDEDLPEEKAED
Outline: (§1)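 Cortical A1 assay as for [3H]CCPA (50 mM Tris-HCl pH 7.4, 23 °C, 90 min, ~70 µg/mL protein) but with [3H]DPCPX as radioligand and 10 µM unlabeled DPCPX for nonspecific binding. Curves were run without and with 100 µM GTP and fitted by nonlinear regression to apparent IC50s. GTP shift = IC50(+GTP)/IC50(−GTP). Two experiments, each in duplicate.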

Adenosine receptor A2a [4] = target: T1, Adenosine receptor A2a; experiment: Displacement of [3H]NECA from Adenosine A2A receptor of rat striatal membranes; assay type: cell membranes, Membrane
Adenosine receptor A3 [5] = target: T4, Adenosine receptor A3 (Homo sapiens, UniProt P0DMS8); experiment: Displacement of [3H]PSB-11 from human adenosine A3 receptor expressed in CHO cells; assay type: cell-based
T4 sequence (P0DMS8 whole entry): T2 sequence (whole entry)
Outline: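 Membranes came from CHO cells stably expressing human A3AR. They were incubated with 0.5 nM [3H]PSB-11 in 50 mM Tris-HCl, pH 7.4, for 45 min, and 100 µM R-PIA defined nonspecific binding. Bound radioactivity was collected on GF/B filters and scintillation-counted. Seven to nine test concentrations were used; run twice, each in duplicate.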

Adenosine receptor A1 [6] = target: T3, Adenosine receptor A1; experiment: Displacement of [3H]CCPA from adenosine A1 receptor of rat cortical membranes; assay type: cell membranes, Membrane
Outline: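 Rat brain cortical membranes at about 70 µg/mL protein, with 0.5 nM [3H]CCPA in 50 mM Tris-HCl pH 7.4, 23 °C for 90 min. Nonspecific binding was set with 10 µM 2-chloroadenosine. Bound ligand was collected by GF/B filtration and counted by scintillation. The test compound came from DMSO at 7–9 concentrations spanning 3 orders of magnitude. Three experiments were run, each in duplicate.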

Adenosine receptor A2b [7] = target: T5, Adenosine receptor A2b (Homo sapiens, UniProt P29275); experiment: Displacement of [3H]PSB-298 from human adenosine A2B receptor expressed in HEK293 cells at 10 uM; Less than 10% inhibition; assay type: cell-based
T5 sequence (P29275 whole entry): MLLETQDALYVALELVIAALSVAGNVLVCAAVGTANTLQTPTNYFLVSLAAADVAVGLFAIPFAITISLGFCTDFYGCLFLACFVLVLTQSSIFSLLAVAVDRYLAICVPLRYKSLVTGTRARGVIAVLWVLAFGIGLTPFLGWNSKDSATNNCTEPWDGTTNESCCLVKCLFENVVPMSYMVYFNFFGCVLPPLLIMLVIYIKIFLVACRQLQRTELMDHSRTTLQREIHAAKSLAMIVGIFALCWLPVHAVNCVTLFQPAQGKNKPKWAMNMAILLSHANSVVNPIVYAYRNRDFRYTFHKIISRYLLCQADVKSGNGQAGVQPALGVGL

Adenosine receptor A1 [8] = target: T3, Adenosine receptor A1; experiment: Displacement of [3H]DPCPX from adenosine A1 receptor of rat cortical membranes with GTP; assay type: cell membranes, Membrane; outline: as §1
Adenosine receptor A3 [9] = target: T4, Adenosine receptor A3; experiment: Inhibition of forskolin-stimulated cAMP accumulation in chinese hamster ovary cell membranes expressing human adenosine A3 receptor; assay type: functional, cell-based
Adenosine receptor A2b [10] = target: T5, Adenosine receptor A2b; experiment: Binding affinity towards human adenosine A2B receptor in VA13 fibroblasts as […] at 10 uM; Less than 10% inhibition; assay type: functional
Adenosine receptor A1 [11] = target: T3, Adenosine receptor A1; experiment: Displacement of [3H]R-PIA from adenosine A1 receptor of rat cortical membranes; assay type: cell membranes, Membrane
Adenosine receptor A1 [12] = target: T3, Adenosine receptor A1; experiment: Displacement of [3H]DPCPX from adenosine A1 receptor of rat cortical membranes; assay type: cell membranes, Membrane
Outline: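 Run as the rat cortical membrane A1 assay (50 mM Tris-HCl pH 7.4, 23 °C, 90 min) but with [3H]DPCPX as radioligand. Nonspecific binding was set with 10 µM unlabeled DPCPX. Binding was measured without and with 100 µM GTP, and IC50 came from nonlinear regression. GTP shift is the IC50 with GTP divided by the IC50 without GTP. Two experiments were run, each in duplicate.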

[13] = target: T6, Adenosine receptor A1 (Rattus norvegicus) (UniProt P25099); experiment: Binding affinity against adenosine A1 receptor in the presence of GTP relative to the absence of GTP
T6 sequence (whole entry): T3 sequence (P25099 whole entry)

Adenosine receptor A2b [14] = target: T5, Adenosine receptor A2b; experiment: Displacement of [3H]PSB-298 from human adenosine A2B receptor expressed in HEK293 cells at 10 uM; assay type: cell-based
Adenosine receptor A1 [15] = target: T3, Adenosine receptor A1; experiment: Displacement of [3H]CCPA from Adenosine A1 receptor of rat cortical membranes; assay type: cell membranes, Membrane
Outline: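 A1 binding used rat cortical membranes (ca. 70 µg/mL protein) with 0.5 nM [3H]CCPA in 50 mM Tris-HCl, pH 7.4, for 90 min at 23 °C. 10 µM 2-chloroadenosine defined nonspecific binding. Separation was by GF/B filtration and scintillation counting. Inhibition curves had seven to nine concentrations across 3 orders of magnitude; three separate experiments, each in duplicate.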

Adenosine receptor A1 [16] = target: T3, Adenosine receptor A1; experiment: Displacement of [3H]DPCPX from rat Adenosine A1 receptor of cortical membranes; assay type: cell membranes, Membrane; outline: as §1

T1 sequence (P30543 whole entry): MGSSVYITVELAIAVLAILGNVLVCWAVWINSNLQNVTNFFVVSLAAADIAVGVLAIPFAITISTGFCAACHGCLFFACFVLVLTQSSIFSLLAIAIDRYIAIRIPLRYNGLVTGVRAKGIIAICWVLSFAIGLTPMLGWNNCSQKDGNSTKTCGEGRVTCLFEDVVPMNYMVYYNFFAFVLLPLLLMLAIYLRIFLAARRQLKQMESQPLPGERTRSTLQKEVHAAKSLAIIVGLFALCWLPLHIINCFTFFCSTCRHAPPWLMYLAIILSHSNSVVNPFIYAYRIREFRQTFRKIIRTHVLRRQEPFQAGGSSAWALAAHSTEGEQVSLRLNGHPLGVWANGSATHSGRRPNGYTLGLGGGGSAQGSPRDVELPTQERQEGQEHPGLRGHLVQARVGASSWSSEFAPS

Ki (Adenosine receptor A2a [1]) [µM] | Efficacy [2] [%] | IC50 (Adenosine receptor A1 [3]) [µM] | Ki (Adenosine receptor A2a [4]) [µM] | Ki (Adenosine receptor A3 [5]) [µM] | Ki (Adenosine receptor A1 [6]) [µM] | Ki (Adenosine receptor A2b [7]) [µM] | IC50 (Adenosine receptor A1 [8]) [µM] | IC50 (Adenosine receptor A3 [9]) [µM] | Ki (Adenosine receptor A2b [10]) [µM] | Ki (Adenosine receptor A1 [11]) [µM] | Ki (Adenosine receptor A1 [12]) [µM] | Ratio [13] | Ki (Adenosine receptor A2b [14]) [µM] | Ki (Adenosine receptor A1 [15]) [µM] | Ki (Adenosine receptor A1 [16]) [µM] | Compound
1.13 | 46 | 0.68 | 1.18 | 0.68 | 0.15 | 13.9 | 15.1 | 71 | 8.2 | 0.24 | 0.21 | 22.2 |  |  |  | CSC[C@H]1O[C@@H](n2cnc3c(N)ncnc32)[C@H](O)[C@@H]1O [METHYLTHIOADENOSINE]
17.1 | 56 | 23 |  | 6.94 |  |  | 143 | 6.7 |  |  |  | 6.2 | > 10 | 3.26 | 9.45 | CO/C(=C\c1ccc(O)cc1)C(=O)O[C@@H]1[C@H](OC(=O)/C=C/c2c[nH]cn2)[C@@H](CSC)O[C@H]1n1cnc2c(N)ncnc21
 |  | 0.005 |  |  |  |  | 0.125 |  |  |  |  | 22.8 |  |  |  | CC(=O)O[C@]1(C(C)=O)CC[C@H]2[C@@H]3C=C(Cl)C4=CC(=O)[C@@H]5C[C@@H]5[C@]4(C)[C@H]3CC[C@@]21C [CYPROTERONE ACETATE]
 |  | 12.5 |  |  |  |  | 14.7 |  |  |  |  | 1.2 |  |  |  | Cn1cnc2c(N)ncnc21
